We go through 22 molecules from ChEMBL document CHEMBL3297674, “Structure-activity relationships of 2'-modified-4'-selenoarabinofuranosyl-pyrimidines as anticancer agents” (Eur J Med Chem, 2014).

One series relates to T47D. As to the kind of experiment: Cytotoxicity against human T47D cells by SRB assay. It is filed as functional, cell-based. The essentials:
(§1)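 Cytotoxicity measured in human cancer cell lines (colon HCT116, lung A549, stomach SNU638, breast T47D, prostate PC-3, leukemia K562) by sulforhodamine B protein staining.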

Series [1] is described as follows: Cytotoxicity against human SNU638 cells by SRB assay. Particulars: SNU-638. The class given is functional, cell-based. The essentials:
as §1

In a further series the test system is K562. As to the kind of experiment: Cytotoxicity against human K562 cells by SRB assay. It is filed as functional, cell-based. Put shortly: as §1
In another series the test system is A549. Put plainly: Cytotoxicity against human A549 cells by SRB assay. It is filed as functional, cell-based. Put shortly:
as §1

The next series has as its system HCT-116. Put plainly: Cytotoxicity against human HCT116 cells by SRB assay. It is filed as functional, cell-based. The essentials: as §1
Series [2] concerns PC-3. As to the kind of experiment: Cytotoxicity against human PC3 cells by SRB assay. It is filed as functional, cell-based. The essentials:
as §1

In series [3] the test system is PC-3. As to the kind of experiment: Drug metabolism in human PC3 cells assessed as formation of mono, di, or triphosphate at 50 uM after 24 hrs by HPLC-MS analysis. The class given is ADME, cell-based. Particulars: pc-3, 24 h. The essentials:
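PC-3 cells seeded at 5×10^5 per 100 mm dish, grown 24 h, then exposed to 50 µM compound for 24 h. Cells washed with DPBS and extracted in methanol/chloroform with three liquid N₂ freeze–sonication cycles. Water/chloroform phase split at 22,000 g, 4 °C. Dried upper layer analysed by HILIC (ZIC-pHILIC, 10 mM ammonium carbonate/acetonitrile gradient, 35 °C) with ESI ion-trap MS.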

The structures appear in SMILES notation.

Consider `[N-]=[N+]=N[C@@H]1C(n2ccc(=O)[nH]c2=O)[Se][C@H](CO)[C@H]1O` (stereo partly drawn), for which the IC50 (in the series on T47D; in series [1]; in the series on K562; in the series with A549; in the series on HCT-116; in the series with PC-3 [2]) was more than 100 µM in each case.
On to `[N-]=[N+]=N[C@@H]1C(n2cc(Cl)c(=O)[nH]c2=O)[Se][C@H](CO)[C@H]1O` (stereo partly drawn), for which the half-maximal inhibitory concentration (IC50) (with T47D; in series [1]; in the series on K562; with A549; in the series with HCT-116; in the series with PC-3 [2]) was more than 100 µM in each case.
Take `[N-]=[N+]=N[C@@H]1C(n2cc(I)c(=O)[nH]c2=O)[Se][C@H](CO)[C@H]1O` (stereo partly drawn): the IC50 (with T47D; in series [1]; in the series on K562; with A549; with HCT-116; in the series on PC-3 [2]) was more than 100 µM in each case.
On to `Cc1cn(C2[Se][C@H](CO)[C@@H](O)[C@@H]2F)c(=O)[nH]c1=O` (stereo partly drawn), for which the IC50 with T47D came to 65.3 µM; in series [1], 77.2 µM; in the series with K562, 76.3 µM; in the series with A549, 76.4 µM; in the series on HCT-116, 85.2 µM; in the series with PC-3 [2], 88 µM.
For `O=c1[nH]c(=O)n(C2[Se][C@H](CO)[C@@H](O)[C@@H]2F)cc1F` (stereo partly drawn), the half-maximal inhibitory concentration (IC50) in the series with T47D stood at 51.1 µM; in series [1], 50.1 µM; in the series on K562, 78.5 µM; in the series on A549 it was 54.2 µM; in the series with HCT-116, 40.1 µM; with PC-3 [2], 43.1 µM.
Take `O=c1[nH]c(=O)n(C2[Se][C@H](CO)[C@@H](O)[C@@H]2F)cc1Br` (stereo partly drawn): the IC50 (in the series on T47D; in series [1]; in the series with K562; in the series on A549; with HCT-116; in the series with PC-3 [2]) was more than 100 µM each time.
Take `O=c1[nH]c(=O)n(C2[Se][C@H](CO)[C@@H](O)[C@@H]2F)cc1I` (stereo partly drawn): the half-maximal inhibitory concentration (IC50) (with T47D; in series [1]; in the series on K562; in the series with A549; in the series with HCT-116; in the series with PC-3 [2]) was more than 100 µM throughout.
`O=c1ccn(C2[Se][C@H](CO)[C@@H](O)[C@@H]2O)c(=O)[nH]1` (stereo partly drawn): the IC50 (in the series on T47D; in series [1]; in the series with K562; in the series on A549; in the series with HCT-116; with PC-3 [2]) was more than 100 µM throughout.
On to `Cc1cn(C2[Se][C@H](CO)[C@@H](O)[C@@H]2O)c(=O)[nH]c1=O` (stereo partly drawn), for which the IC50 (with T47D; in series [1]; in the series with K562; with A549; in the series with HCT-116; in the series on PC-3 [2]) was more than 100 µM each time.
Regarding `O=c1[nH]c(=O)n(C2[Se][C@H](CO)[C@@H](O)[C@@H]2O)cc1F` (stereo partly drawn), the IC50 in the series with T47D is 67.4 µM; in series [1] it was 60.1 µM; with K562 it was more than 100 µM; with A549, 55.2 µM; with HCT-116, 56.8 µM; in the series with PC-3 [2], 66.3 µM.
Regarding `O=c1[nH]c(=O)n(C2[Se][C@H](CO)[C@@H](O)[C@@H]2O)cc1Cl` (stereo partly drawn), the IC50 (in the series on T47D; in series [1]; in the series on K562; in the series on A549; with HCT-116; with PC-3 [2]) was more than 100 µM each time.
With `O=c1[nH]c(=O)n(C2[Se][C@H](CO)[C@@H](O)[C@@H]2O)cc1Br` (stereo partly drawn), the IC50 (with T47D; in series [1]; in the series with K562; with A549; with HCT-116; in the series with PC-3 [2]) was more than 100 µM throughout.
As to `O=c1[nH]c(=O)n(C2[Se][C@H](CO)[C@@H](O)[C@@H]2O)cc1I` (stereo partly drawn), the half-maximal inhibitory concentration (IC50) (with T47D; in series [1]; in the series with K562; in the series with A549; in the series on HCT-116; in the series with PC-3 [2]) was more than 100 µM throughout.
As to `Nc1ccn(C2[Se][C@H](CO)[C@@H](O)[C@@H]2F)c(=O)n1` (stereo partly drawn), the IC50 with T47D was found to be 0.79 µM; in series [1], 0.14 µM; with K562 it was 0.63 µM; in the series with A549, 0.47 µM; in the series with HCT-116 it was 1.1 µM; in the series on PC-3 [2], 0.58 µM. Further, the Drug metabolism result with PC-3 [3] is reported as “metabolite_notdetected”.
For the molecule `Nc1ccn(C2[Se][C@H](CO)[C@@H](O)[C@@H]2O)c(=O)n1` (stereo partly drawn), the IC50 was 8.91 µM with T47D; 4.72 µM in series [1]; 86.6 µM in the series on K562; 8.83 µM in the series with A549; 7.13 µM with HCT-116; 4.54 µM with PC-3 [2].
In the case of `Cc1cn(C2[Se][C@H](CO)[C@@H](O)[C@@H]2N=[N+]=[N-])c(=O)[nH]c1=O` (single isomer, unassigned; (+)), the IC50 (in the series with T47D; in series [1]; in the series with K562; in the series with A549; in the series on HCT-116; in the series with PC-3 [2]) was more than 100 µM in each case.
Turning to `[N-]=[N+]=N[C@@H]1C(n2cc(F)c(=O)[nH]c2=O)[Se][C@H](CO)[C@H]1O` (single isomer, unassigned; (+)), the IC50 (in the series with T47D; in series [1]; with K562; in the series on A549; in the series with HCT-116; in the series with PC-3 [2]) was more than 100 µM throughout.
`O=c1[nH]c(=O)n(C2[Se][C@H](CO)[C@@H](O)[C@@H]2F)cc1Cl` (single isomer, unassigned; (+)): the IC50 in the series on T47D is 77.1 µM; in series [1] it was 76.3 µM; with K562, more than 100 µM; with A549, 82.1 µM; with HCT-116, 80.2 µM; with PC-3 [2] it was more than 100 µM.
In the case of `[N-]=[N+]=N[C@@H]1C(n2ccc(N)nc2=O)[Se][C@H](CO)[C@H]1O` (single isomer, unassigned; (+)), the IC50 in the series on T47D is 78.4 µM; in series [1], 85.2 µM; in the series with K562 it was 62.3 µM; in the series on A549 it was 80.1 µM; in the series on HCT-116, 78.3 µM; with PC-3 [2], 75.1 µM.
Take `[N-]=[N+]=N[C@@H]1C(n2cc(Br)c(=O)[nH]c2=O)[Se][C@H](CO)[C@H]1O` (single isomer, unassigned; (-)): the IC50 (with T47D; in series [1]; with K562; in the series with A549; in the series with HCT-116; in the series on PC-3 [2]) was more than 100 µM each time.
`O=c1ccn(C2[Se][C@H](CO)[C@@H](O)[C@@H]2F)c(=O)[nH]1` (single isomer, unassigned; (-)): the IC50 (in the series on T47D; in series [1]; in the series on K562; in the series with A549; with HCT-116; in the series with PC-3 [2]) was more than 100 µM each time.
For `Nc1ccn([C@@H]2O[C@H](CO)[C@@H](O)[C@@H]2O)c(=O)n1` [CYTARABINE], half-maximal inhibition in series [1] (IC50) was put at 0.15 µM.
